Active and inactive are the calls of the source.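 Rule for the calls: active = cAMP rise above 50% of the positive control response, mean of two replicates; inactive = cAMP rise at or below 50% of control.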

cAMP induction, % of PGE1 data for 16 compounds are collected here from PubChem BioAssay AID2645 (Broad Institute, 2010).

This assay relates to human washed platelets, cAMP competitive ELISA, 5 min. As to the kind of experiment: platelet cAMP elevation by compounds, confirmation, counter-screen for platelet activation inhibitor project, cell-based, competitive ELISA, PGE1 reference (AID 2645). As to conditions: at 10 µM; active compounds read high. Summed up: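 Assay system: Washed donor platelets | Doses: 10 µM, single dose | Timing: 5 min compound treatment | Measured by: Competitive cAMP ELISA, platelet lysates, 0.5% Triton X-100, 0.1 M HCl | Control set: PGE1 1 µM high, DMSO 0.3% neutral | Replicates: Duplicates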
For orientation: Counterscreens check selectivity or assay interference.

For the compound `COC(=O)CS(=O)(=O)c1ccc2c(c1)CC(=O)N2`, the cAMP induction, % of PGE1 is 57.2%.
In the case of `COc1cc2c(cc1OC)-c1cc(Nc3ccc(F)cc3)nc(=O)n1CC2` it was 210%; in that of `COc1ccccc1C(=O)Nc1c[nH]c(=O)[nH]c1=O`, 97.7%; in that of `COc1cc2c(cc1OC)-c1cc(N3CCCCCC3)nc(=O)n1CC2`, 83.7%.
Take `O=c1[nH]c2c(s1)C=Nc1ccccc1N2`: the cAMP induction, % of PGE1 is 163%.
In the case of `C/C(=N/NC(=O)C1CCCC1)c1ccc(NC(=O)C(F)(F)F)cc1` it was -25% (inactive); in that of `CCOc1cc(/C=N/NC(N)=O)cc(Br)c1OCC(=O)Nc1ccccc1C`, 155%; in that of `COc1cc2c(cc1OC)-c1cc(Nc3ccccc3C)nc(=O)n1CC2`, 638%.
In the case of `COc1cc2c(cc1OC)/C(=C/C(=O)c1ccc(NC(C)=O)cc1)NCC2` it was 67.8%; in that of `Cc1ccc(-n2c(N)c(C#N)c(-c3ccccc3)c(C#N)c2=O)cc1`, -16.7% (inactive); in that of `COc1ccccc1-n1cc(-c2ccc(Cl)cc2)[nH]c1=O`, 32.2% (inactive).
With `COc1ccc(/C=N/N(C)c2cc(=O)n(C)c(=O)[nH]2)cc1OC`, the cAMP induction, % of PGE1 was 136%.
Regarding `Cc1[nH]c(=O)c(C#N)c(C)c1CSc1ncccn1`, the cAMP induction, % of PGE1 is 55.4%.
In the case of `CCC(CC)=N/N=C/c1c(O)n(CC)c2cc(C3=NNC(=O)CC3)ccc12` it was 109%.
In the case of `O=C(Nc1cccc(NC(=O)c2ccccc2Cl)c1)c1ccco1` it was -18.7% (inactive); in that of `COc1cc2c(cc1OC)-c1cc(N3CCc4ccccc43)nc(=O)n1CC2`, 74.8%.
